These results are taken from ChEMBL document CHEMBL1153363, “Structure-activity relationships for a series of quinoline-based compounds active against replicating and nonreplicating Mycobacterium tuberculosis” (J Med Chem, 2009).

Converted amounts (≈) assume the structure as drawn. Where only a bound is given, the exact number is not on record here.

Experiment [1] has as its system Mycobacterium tuberculosis. Kind of experiment: Antitubercular activity against replicating form of Mycobacterium tuberculosis H37Rv ATCC 27294 after 7 days by microplate alamar blue assay. It is filed as functional. Particulars: 168 h. A digest of the protocol: (§1)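 12.8 mM DMSO stocks; two-fold dilutions in Middlebrook 7H12 broth, final 128 to 0.5 µM. Inoculum 2 × 10⁵ cfu/mL, 37 °C. On day 7, Tween 80 plus Alamar Blue added; fluorescence read (ex 530/em 590 nm) after 16-24 h more. MIC = lowest concentration giving ≥90% fluorescence drop versus bacteria-only controls; mean of two runs. RMP and INH positive controls.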
(The colour change of resazurin is a common sign of viable cells or microbes.)

A further experiment has as its system Vero. Kind of experiment: Cytotoxicity against african green monkey Vero cells after 72 hrs by Cell titer assay. It is filed as cell-based, Chlorocebus sabaeus. The method in brief:
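Vero CCL-81 cells, log phase. Samples from 12.8 mM DMSO stocks in geometric 3-fold dilutions in MEM with 10% FBS, 25 mM HEPES, 0.2% NaHCO₃ and 2 mM glutamine; DMSO ≤1% v/v final. Run in duplicate, 72 h at 37 °C, 5% CO₂. Viability by CellTiter 96 aqueous assay, absorbance 490 nm; IC50 from curve fitting.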

In experiment [2] the test system is Mycobacterium tuberculosis. Kind of experiment: Antitubercular activity against non replicating persistent form of Mycobacterium tuberculosis H37Rv ATCC 27294 after 10 days by LORA. The note with it: 240 h. Type of experiment: functional. A digest of the protocol: (§2)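 Recombinant H37Rv (pFCA-luxAB, V. harveyi luciferase, acetamidase promoter), low-oxygen adapted in fermentor, washed in PBS, stored at -80 °C. About 10⁵ cfu/mL of thawed cells exposed to two-fold serial dilutions in 7H12, 10 days anaerobic at 37 °C. Luminescence read after 28 h aerobic recovery (5% CO₂). MIC = lowest concentration preventing recovery (90% reduction versus untreated), read graphically.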

In experiment [3] the test system is Mycobacterium tuberculosis. Kind of experiment: Antitubercular activity against replicating form of Mycobacterium tuberculosis. Type of experiment: functional. A digest of the protocol: as §1
In experiment [4] the test system is Mycobacterium tuberculosis. Kind of experiment: Antitubercular activity against non replicating persistent form of Mycobacterium tuberculosis. It is filed as functional. A digest of the protocol:
as §2

The test system of experiment [5] is Mycobacterium tuberculosis. Kind of experiment: Ratio of MIC for non replicating persistent form of Mycobacterium tuberculosis H37Rv ATCC 27294 by LORA to MIC for replicating form of Mycobacterium tuberculosis H37Rv ATCC 27294 by microplate alamar blue assay. Type of experiment: functional.
For experiment [6], the system named is Mycobacterium tuberculosis. Kind of experiment: Antitubercular activity against Mycobacterium tuberculosis. It is filed as functional. The method in brief:
as §1

Where [7] appears, read: Chlorocebus sabaeus, Vero, 72 h.

As a reminder, the MIC is the least concentration at which growth counts as inhibited. `CCOC(=O)c1coc(COc2cc(C(F)(F)F)nc3c(C(F)(F)F)cccc23)n1`: the MIC in experiment [1] is > 128 µM.

Usually IC50 stands for the concentration at which inhibition is half-maximal. In experiment [1], `CCOC(=O)c1cc(COc2cc(C(F)(F)F)nc3c(C(F)(F)F)cc(OC)cc23)on1` registered an MIC of 66.1 µM (≈ 30.7 µg/mL). Also, the IC50 with Vero (setting [7]) was > 128 µM.

For `CCOC(=O)c1cc(-c2cccc(Oc3cc(C(F)(F)F)nc4ccccc34)c2)on1`, the figures for the MIC in experiment [1] and in experiment [2] were 0.95 µM (≈ 0.407 µg/mL) and 3.7 µM (≈ 1.58 µg/mL), respectively. The 50% inhibitory concentration (IC50) in the experiment with Vero (setting [7]) is > 128 µM.

Turning to `CCOC(=O)c1cc(COc2cc(C(F)(F)F)nc3c(Cl)cccc23)on1`, the minimum inhibitory concentration (MIC) was 62.9 µM (≈ 25.2 µg/mL) in experiment [1] and 49.3 µM (≈ 19.8 µg/mL) in experiment [2].

On to `CCOC(=O)c1cc(COc2cc(C(F)(F)F)nc3c(F)ccc(F)c23)on1`, for which the minimal inhibitory concentration (MIC) in experiment [1] worked out at 41.2 µM (≈ 16.6 µg/mL); in experiment [2], 52.8 µM (≈ 21.2 µg/mL).

Turning to `CN[C@@H]1[C@H](O[C@H]2[C@H](O[C@H]3[C@H](O)[C@@H](O)[C@H](N=C(N)N)[C@@H](O)[C@@H]3N=C(N)N)O[C@@H](C)[C@]2(O)C=O)O[C@@H](CO)[C@H](O)[C@H]1O` [STREPTOMYCIN], in experiment [1], the MIC was found to be 0.3 µM (≈ 0.174 µg/mL).

As for `CCOC(=O)c1ccc(COc2cc(C(F)(F)F)nc3c(C(F)(F)F)cccc23)o1`, the MIC in experiment [1] was > 128 µM. In the experiment with Vero (setting [7]), this compound returned an IC50 of 118 µM.

With `CCOC(=O)c1cccc(COc2cc(C(F)(F)F)nc3c(C(F)(F)F)cccc23)n1`, the minimum inhibitory concentration (MIC) in experiment [1] was > 128 µM.

Take `CCOC(=O)c1cc(COc2cc(C(F)(F)F)nc3c(C(F)(F)F)cccc23)on1`: the MIC in experiment [1] was 0.9 µM (≈ 0.391 µg/mL); in experiment [3], 0.9 µM (≈ 0.391 µg/mL); in experiment [2] it was 12.2 µM (≈ 5.3 µg/mL); in experiment [4], 12.2 µM (≈ 5.3 µg/mL). For the same compound, the IC50 with Vero (setting [7]) was > 128 µM.

Regarding `CCOC(=O)c1cc(COc2cc(C(F)(F)F)nc3c(F)cccc23)on1`, the MIC came out at 11.3 µM (≈ 4.34 µg/mL) in experiment [1] and 39 µM (≈ 15 µg/mL) in experiment [2]. In addition, the IC50 with Vero (setting [7]) is > 128 µM.

In the case of `CCOC(=O)c1cc(CCOc2cc(C(F)(F)F)nc3c(C(F)(F)F)cccc23)on1`, the minimal inhibitory concentration (MIC) in experiment [1] is 3.4 µM (≈ 1.52 µg/mL); in experiment [2], 9.9 µM (≈ 4.44 µg/mL). Also, the IC50 in the experiment with Vero (setting [7]) is > 128 µM.

On to `NNC(=O)c1ccncc1` [ISONIAZID], for which the MIC was 0.5 µM (≈ 0.0686 µg/mL) in experiment [1] and > 128 µM in experiment [2]. Moreover, the concentration for half-maximal inhibition (IC50) in the experiment with Vero (setting [7]) was > 128 µM.

Take `CCC(=O)c1cc(COc2cc(C(F)(F)F)nc3c(C(F)(F)F)cccc23)on1`: in experiment [1], the MIC was 27.4 µM (≈ 11.5 µg/mL). For the same compound, the IC50 in the experiment with Vero (setting [7]) is 64.9 µM.

On to `CCOC(=O)c1cc(COc2cc(C(F)(F)F)nc3ccc(C(F)(F)F)cc23)on1`, for which the MIC in experiment [1] is 3.7 µM (≈ 1.61 µg/mL); in experiment [2] it was 7.6 µM (≈ 3.3 µg/mL). In the experiment with Vero (setting [7]), the 50% inhibitory concentration (IC50) was > 128 µM. In addition, the Ratio in experiment [5] was found to be 2.

For the compound `CCOC(=O)c1cc(COc2cc(C(F)(F)F)nc3c(C)cccc23)on1`, the minimal inhibitory concentration (MIC) was found to be 1.8 µM (≈ 0.685 µg/mL) in experiment [1] and 10.4 µM (≈ 3.96 µg/mL) in experiment [2]. For the same compound, in the experiment on Vero (setting [7]), the half-inhibitory concentration (IC50) is > 128 µM.

`CCOC(=O)c1cc(COc2cc(C(F)(F)F)nc3cc(C(F)(F)F)ccc23)on1`: 1.3 µM (≈ 0.565 µg/mL) was the least that counted as inhibitory in experiment [1] (MIC). In addition, the IC50 in the experiment on Vero (setting [7]) was > 128 µM.

With `CCOC(=O)c1cc(COc2cc(C(F)(F)F)nc3c(OC(F)(F)F)cccc23)on1`, the figures for the MIC in experiment [1] and in experiment [2] were 2.6 µM (≈ 1.17 µg/mL) and 7 µM (≈ 3.15 µg/mL), respectively. For the same compound, in the experiment with Vero (setting [7]), the 50% inhibitory concentration (IC50) is > 128 µM.

Take `CCOC(=O)c1cc(COc2cc(C(=O)OCC)nc3ccccc23)on1`: the minimal inhibitory concentration (MIC) in experiment [1] is 7.9 µM (≈ 2.93 µg/mL); in experiment [2], 15.7 µM (≈ 5.81 µg/mL). For the same compound, in the experiment with Vero (setting [7]), the IC50 was > 128 µM.

Regarding `CO[C@H]1/C=C/O[C@@]2(C)Oc3c(C)c(O)c4c(O)c(c(/C=N/N5CCN(C)CC5)c(O)c4c3C2=O)NC(=O)/C(C)=C\C=C\[C@H](C)[C@H](O)[C@@H](C)[C@@H](O)[C@@H](C)[C@H](OC(C)=O)[C@@H]1C` [RIFAMPIN], the values for the MIC in experiment [1] and in experiment [2] were 0.1 µM (≈ 0.0823 µg/mL) and 1.9 µM (≈ 1.56 µg/mL), respectively. Also, the IC50 with Vero (setting [7]) and in the experiment on Vero (vero) was 127 µM in each case.

With `CCOC(=O)c1cc(COc2cc(C(F)(F)F)nc3c(F)cc(F)cc23)on1`, the minimal inhibitory concentration (MIC) in experiment [1] was 14.6 µM (≈ 5.87 µg/mL).

Consider `CCOC(=O)c1cc(COc2cc(C(F)(F)F)nc3cc(C(F)(F)F)cc(C(F)(F)F)c23)on1`, for which the MIC in experiment [1] was determined as 0.77 µM (≈ 0.387 µg/mL); in experiment [2] it was 10 µM (≈ 5.02 µg/mL). Besides, the IC50 in the experiment with Vero (setting [7]) is > 128 µM.

In turn, `O=[N+]([O-])c1ccc(COc2cc(C(F)(F)F)nc3c(C(F)(F)F)cccc23)o1` displayed an MIC in experiment [1] of 6.3 µM (≈ 2.56 µg/mL). The compound also came in with an IC50 in the experiment with Vero (setting [7]) of 15.4 µM.

Consider `OC(c1cc(C(F)(F)F)nc2c(C(F)(F)F)cccc12)C1CCCCN1` (configuration not stated) [MEFLOQUINE], for which the minimal inhibitory concentration (MIC) in experiment [6] was 13 µM (≈ 4.92 µg/mL).

Consider `CCOC(=O)C1=NOC(COc2cc(C(F)(F)F)nc3c(C(F)(F)F)cccc23)C1` (configuration not stated), for which the MIC in experiment [1] amounted to 22.2 µM (≈ 9.69 µg/mL). Moreover, the IC50 with Vero (setting [7]) was > 128 µM.

As for `FC(F)(F)c1cc(OCc2nnn[nH]2)c2cccc(C(F)(F)F)c2n1`, in experiment [1], the MIC is > 128 µM.

Turning to `CCOC(=O)c1cc(Cn2ccc(=O)c3ccc(C(F)(F)F)cc32)on1`, in experiment [1], the minimal inhibitory concentration (MIC) was > 128 µM.

For `CCOC(=O)c1ccc(COc2cc(C(F)(F)F)nc3c(C(F)(F)F)cccc23)cc1`, the minimum inhibitory concentration (MIC) in experiment [1] is > 128 µM. The half-inhibitory concentration (IC50) with Vero (setting [7]) was > 128 µM.

As for `CCOC(=O)c1cc(COc2ccnc3c(C(F)(F)F)cccc23)on1`, the minimal inhibitory concentration (MIC) in experiment [1] was found to be 10.6 µM (≈ 3.88 µg/mL); in experiment [2], 56.6 µM (≈ 20.7 µg/mL). Further, in the experiment with Vero (setting [7]), the IC50 was > 128 µM.

As for `CCOC(=O)c1nc(COc2cc(C(F)(F)F)nc3c(C(F)(F)F)cccc23)cs1`, the minimal inhibitory concentration (MIC) in experiment [1] was determined as 16.5 µM (≈ 7.43 µg/mL). Besides, in the experiment with Vero (setting [7]), the IC50 was > 128 µM.

Turning to `CCOC(=O)c1cc(COc2cc(C(F)(F)F)nc3ccccc23)on1`, the MIC in experiment [1] is 3.2 µM (≈ 1.17 µg/mL); in experiment [2], 25.1 µM (≈ 9.19 µg/mL). Also, the concentration for half-maximal inhibition (IC50) in the experiment with Vero (setting [7]) is > 128 µM.

Turning to `CCOC(=O)c1cc(COc2cc(C(F)(F)F)nc3cc(Cl)cc(Cl)c23)on1`, the figures for the MIC in experiment [1] and in experiment [2] were 1.9 µM (≈ 0.827 µg/mL) and 3.7 µM (≈ 1.61 µg/mL), respectively. Moreover, the IC50 in the experiment on Vero (setting [7]) was > 128 µM.

`CCOC(=O)c1cc(COc2cc(C(F)(F)F)nc3c(C(F)(F)F)cccc23)no1` returned an MIC in experiment [1] of 3.6 µM (≈ 1.56 µg/mL). Moreover, the half-maximal inhibitory concentration (IC50) in the experiment on Vero (setting [7]) was > 128 µM.

As to `CCOC(=O)c1cc(COc2ccnc3cc(C(F)(F)F)ccc23)on1`, the minimum inhibitory concentration (MIC) in experiment [1] came to 3.3 µM (≈ 1.21 µg/mL); in experiment [2] it was 81.9 µM (≈ 30 µg/mL). Besides, the Ratio in experiment [5] was 25.

In the case of `CCOC(=O)c1cc(COc2ccnc3ccccc23)on1`, the figures for the minimal inhibitory concentration (MIC) in experiment [1] and in experiment [2] were 25.1 µM (≈ 7.49 µg/mL) and 13.2 µM (≈ 3.94 µg/mL), respectively. Besides, the IC50 in the experiment on Vero (setting [7]) is > 128 µM.

In the case of `CCOC(=O)c1cc(COc2ccnc3cc(Cl)ccc23)on1`, the minimal inhibitory concentration (MIC) in experiment [1] worked out at 3.8 µM (≈ 1.26 µg/mL); in experiment [2], 99.7 µM (≈ 33.2 µg/mL). In addition, the IC50 in the experiment with Vero (setting [7]) is > 128 µM. Further, in experiment [5], the Ratio worked out at 25.

For the compound `CCOC(=O)c1cc(COc2cc(C(F)(F)F)nc3cccc(C(F)(F)F)c23)on1`, the MIC in experiment [1] was 3.8 µM (≈ 1.65 µg/mL). Further, in the experiment with Vero (setting [7]), the half-inhibitory concentration (IC50) is > 128 µM.
